Compound activity from PubChem.
Calb FLC: C. albicans growth modulation with fluconazole; AID 1979; growth inhibition, % (concentration not given with the values); C. albicans CaCi-2 (fluconazole-resistant clinical isolate) + fluconazole, Alamar Blue growth, 48 h; 300,000 compounds, 0.57% hits;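 active = growth inhibition above about 58% in most replicates, limit read from the data, passing the limit was not always enough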;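 note: all wells also contain fluconazole at 8 µg/ml as a sub-toxic cotreatment; 0% = median of DMSO wells and 100% = median of geldanamycin control wells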
ARFGAP1 inhibitor: rat ARFGAP1 inhibition | Q62848 | Arfgap1-stimulated ARF1 GTP hydrolysis, GDP FP detection | inhibition, % at 16.5 µM | 360,000 compounds, 0.26% hits | AID 651572;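 active = inhibition above a per-plate limit, mean inhibition of low control wells plus 3 SD, cut at about 25% in these data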;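 note: 0% = DMSO wells with enzyme and 100% = wells lacking Arfgap1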
Target sequence (Q62848 1-136 limits assumed): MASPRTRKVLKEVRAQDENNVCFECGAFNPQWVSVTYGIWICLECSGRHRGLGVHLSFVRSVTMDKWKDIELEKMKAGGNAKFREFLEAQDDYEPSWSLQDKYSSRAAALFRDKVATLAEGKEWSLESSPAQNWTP
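Replicates: Single well per compound | Assay system: Truncated rat Arfgap1 GAP domain | Control set: No-Arfgap1 wells (100%) versus DMSO full-reaction wells (0%) | Times: Enzyme reaction 120 min at 25 °C after 20 min preincubation | Reagent: Human ARF1(Δ1-17)-GTP substrate | Measured by: Tracer-displacement fluorescence polarization with EDTA stop, 620/688 nm | Measure: Percent inhibition of Arfgap1-stimulated GTP hydrolysis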
PHOSPHO1 inh: inhibitors of human PHOSPHO1 phosphatase | inhibition, % at 13.3 µM | recombinant PHOSPHO1, absorbance phosphatase assay | 290,000 compounds, 1.1% hits | Q8TCT1; in the data active = inhibition above about 60%
Target sequence (Q8TCT1 whole entry, looked up): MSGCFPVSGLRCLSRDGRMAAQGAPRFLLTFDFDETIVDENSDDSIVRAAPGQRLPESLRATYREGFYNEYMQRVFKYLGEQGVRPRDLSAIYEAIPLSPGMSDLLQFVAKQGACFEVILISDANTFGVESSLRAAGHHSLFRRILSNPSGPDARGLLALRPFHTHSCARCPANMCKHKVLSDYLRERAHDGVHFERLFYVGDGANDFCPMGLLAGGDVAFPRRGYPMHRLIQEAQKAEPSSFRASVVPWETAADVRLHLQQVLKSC
ASAP1 inh: blocks human ASAP1-stimulated Arf1 GTP hydrolysis; AID 624377; inhibition, % at 16.5 µM; 360,000 compounds, 0.19% hits; Q9ULH1; GDP FP detection; in the data active = inhibition above about 25%;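 note: 0% = vehicle with enzyme and substrate and 100% = no enzyme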
VIM-2 inhibitor: inhibitors of Pseudomonas aeruginosa VIM-2 metallo-beta-lactamase | purified VIM-2, nitrocefin hydrolysis, epi-absorbance fluorescence | inhibition, % at 5.6 µM | 290,000 compounds, 0.89% hits | AID 1527;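 active = inhibition above the mean of all tested compounds plus 3 SD, cutoff set per screening run, cut at about 7.5% in these data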;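 note: red hydrolysis product quenches plate fluorescence so inhibitors raise well fluorescence; 0% = enzyme with DMSO and 100% = DMSO without enzyme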
IMP-1 inhibitor: blocks Pseudomonas aeruginosa IMP-1 metallo-beta-lactamase; inhibition, % at 5.6 µM; purified IMP-1, nitrocefin hydrolysis, epi-absorbance fluorescence; 290,000 compounds, 0.45% hits;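 active = inhibition above the mean plus 3 SD of all compounds in the same screening run, cut at about 4.5% in these data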;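 note: 0% = IMP-1 with DMSO and 100% = DMSO wells lacking enzyme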
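assay system = purified recombinant IMP-1 metallo-beta-lactamase enzyme | schedule = 15 min preincubation plus 25 min reaction at 25 °C | signal = Epi-absorbance fluorescence, 480 nm excitation, 530 nm emission | read-out basis = percent inhibition from optical density relative to buffer-blank wells | controls = IMP-1 with DMSO as 0%, enzyme-free DMSO as 100%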
Numbers without * were called inactive; ? = inconclusive; / = no result shown. This is a sample that favours compounds with a hit; in the whole collection about 2.6% have one here.

SMILES | Calb FLC | ARFGAP1 inhibitor | PHOSPHO1 inh | ASAP1 inh | VIM-2 inhibitor | IMP-1 inhibitor
CCOc1ccc(Nc2cc(C)c3ccccc3n2)cc1 | -4 | 4 | 18 | -2 | 3 | -1
CC(=O)NC(c1ccc(F)c(F)c1)c1nc(-c2cccc(C(C)C)c2)cs1 (configuration not stated) | / | 3 | / | -3 | / | /
COc1ccc(CC(=O)NC2CCN(CC(=O)Nc3ccc4c(c3)OCCO4)CC2)cc1OC | -1 | 1 | 10 | -7 | -4 | 12*
CCOc1ccccc1-n1nnnc1SCC(=O)Nc1cc(C)on1 | 39 | -3 | 62* | -8 | 0 | 0
CC[n+]1cc(-c2ccccc2)nc(N2CCOCC2)n1 | -4 | -8 | 100* | 8 | 1 | -2
c1ccc(Nc2nc(NCC3CCCO3)c3ccccc3n2)cc1 (configuration not stated) | ? | 24 | 20 | -1 | -2 | -2
O=S1(=O)C=C(Sc2ccc(Cl)cc2)c2ccccc2C1Cc1ccc(F)cc1 (configuration not stated) | / | -12 | / | -8 | / | /
Cc1ccccc1CN1[C@@H](C)[C@H](c2ccccc2)Oc2cccc(NCC(C)C)c2S1(=O)=O | / | 11 | / | -6 | / | /
CC(=O)Nc1ccc(S(=O)(=O)N(C)CC(=O)N/N=C/c2ccc(C(=O)O)cc2)cc1 | 0 | -10 | 15 | 4 | 0 | 2
N=C1/C(=C\c2ccc(-c3ccc(C(=O)O)cc3)o2)C(=O)N=C2SC=C(c3ccccc3)N12 | 0 | 9 | -131 | -4 | 1 | 11*
Oc1c(Br)cc(Br)cc1CNc1cnc2ccccc2c1 | 10 | 0 | 39 | -1 | 3 | 14*
COc1ccc(OCC(O)CN2CCC(CN3C(=O)c4cccc5cccc(c45)C3=O)CC2)cc1 (configuration not stated) | -6 | -6 | / | 0 | / | /
CCCc1c(Cc2cccc(F)c2)ncn1CCc1ccccc1OC | / | 7 | / | -5 | / | /
CCCCCCC12C(=Cc3cc4c(cc31)OCCO4)c1cc(OC)c(OC)cc1C(CC(=O)O)N2C(=O)OC (configuration not stated) | / | 3 | / | 2 | / | /
C=CCOCCN1C(=O)C2C(c3ccccc3)C=CC(c3ccccc3)C2C1=O (configuration not stated) | -5 | 11 | -12 | 8 | 0 | 15*
COCCNc1c2c(c(C#N)c3nc4ccccc4n13)CCCC2 | -8 | -2 | -23 | -13 | 8 | -4
O=C(Cn1cnc2c(cnn2-c2ccc(Cl)cc2)c1=O)NC1CCCCC1 | / | 7 | -2 | 5 | -2 | 5.4*
COc1ccc(C2=Nc3ccccc3N(C(=O)c3ccc(C)cc3)C2C(=O)Nc2c(C)cccc2C)cc1 (configuration not stated) | / | 2 | / | -2 | / | /
Cc1ccc(N/N=C/c2ccncc2)cc1 | 100* | 21 | 48 | 12 | -3 | -4
O=C(CN1CCN(Cc2ccc3c(c2)OCO3)CC1)c1c[nH]c2ccccc12 | -3 | 0 | 84* | 5 | -1 | -2
Cc1nnc(NC(=O)c2ccc(S(=O)(=O)N(C)Cc3ccccc3)cc2)o1 | 87* | / | -2 | / | -6 | -3
Nc1c(S(=O)(=O)c2ccccc2)c2nc3ccccc3nc2n1CCN1CCOCC1 | 88* | -1 | -12 | -2 | -4 | -3
COc1ccc(N2C(=O)CC(Sc3ncn[nH]3)C2=O)c(OC)c1 (configuration not stated) | -2 | 13 | 92* | -1 | -4 | -5
Cc1c(C(=O)/C=C/c2ccccc2F)c2cc(O)ccc2n1C | / | 13 | / | 4 | / | /
O=c1c(N2CCOCC2)nsn1Cc1ccccc1 | -1 | -8 | -11 | -9 | -3 | 6.0*
SMILES | Calb FLC | ARFGAP1 inhibitor | PHOSPHO1 inh | ASAP1 inh | VIM-2 inhibitor | IMP-1 inhibitor
COc1ccc(Sc2nc(-c3ccccn3)ncc2OC)cc1 | 2 | -7 | -25 | 3 | 7.9* | -6
COc1ccc(CCCc2nnc(SCC(=O)Nc3ccc(C)c(C)c3)o2)cc1 | -3 | 8 | 85* | 7 | -4 | -2
COC(=O)c1cc2c(c3c4cc(F)ccc4n(S(=O)(=O)c4ccc(C)cc4)c13)C(=O)N(c1ccc(OC)cc1)C2 | / | 11 | / | 4 | / | /
CCCCc1c(-c2ccccc2OC)ncn1Cc1cccc(F)c1 | / | -7 | / | 6 | / | /
COC(=O)[C@]1(CC(C)C)NC=C(C(=O)c2ccccc2)[C@@H]1c1cccs1 | / | 11 | / | -1 | / | /
CCCCOc1cccc(C2C(C(=O)c3ccc(C)o3)=C(O)C(=O)N2Cc2ccco2)c1 (configuration not stated) | 79* | -7 | 17 | -2 | -2 | -4
CN(C)C(=O)c1cn(-c2ccccc2)nc1-c1cccs1 | 106* | -1 | 8 | -5 | -3 | -3
Cc1ccc(C(=O)CC(=O)c2ccc(C(C)(C)C)cc2)cc1 | 108* | 5 | 33 | 5 | -5 | -2
O=C(Nc1ccccc1Cl)Oc1ccc(Cl)cc1Cl | -2 | -6 | 56 | -4 | 1 | -2
COc1ccccc1C(=O)Nc1ccc(NC(=O)C2CCCCC2)nc1 | 4 | -11 | 19 | -1 | -1 | -1
c1ccc(CSc2nnc(-c3cccs3)n2Cc2ccco2)cc1 | 121* | 1 | -7 | 3 | -5 | -3
CC(C)CC(=O)NCc1ccc2[nH]c3c(c2c1)CCCC3 | 119* | -13 | 13 | -4 | 3 | -3
CCc1c(C)nc2ncnn2c1NCCc1ccc(OC)cc1 | 5 | -2 | 34 | -2 | 8.9* | -4
O=C1c2oc3ccc(F)cc3c(=O)c2C(c2ccncc2)N1CCN1CCOCC1 (configuration not stated) | / | / | 0 | / | / | /
COC(=O)c1c(C(=O)OC)c2cc(C(=O)c3ccccc3)ccn2c1Cl | 32 | 5 | 2 | 1 | 7 | -6
CC(NC(=O)OCc1ccccc1)C(=O)Oc1cc2oc(=O)cc(-c3ccccc3)c2cc1Cl (configuration not stated) | 82* | -5 | -21 | -3 | 0 | -2
COc1ccc(CCNC(=O)C(C)Sc2ccccc2)cc1OC (configuration not stated) | 3 | -10 | 60* | -4 | -2 | -2
CCCCn1c(-c2cc(Cl)ccc2OC)n[nH]c1=S | 2 | -3 | 60* | 1 | 1 | -3
Cn1c(COc2ccccc2)nnc1SCC(=O)Nc1ccc2c(c1)OCO2 | -9 | 4 | 61* | -14 | -5 | -3
Cc1cc(-c2nc3c4c5c(sc4[nH]c(=O)n3n2)CCC5)c(C)o1 | 4 | / | 80* | / | 1 | 4
c1ccc(Cn2ncc3c(N4CCN(c5ccccc5)CC4)ncnc32)cc1 | / | 7 | / | 9 | / | /
Cc1c(CC(=O)O)c(=O)oc2c(C)c(OCc3ccc(F)cc3Cl)ccc12 | -8 | -3 | 1 | 4 | -2 | 20*
Cc1c(C)c2ccc(O[C@@H]3O[C@H](CO)[C@H](O)[C@H](O)[C@H]3O)cc2oc1=O | 4 | 10 | 22 | -13 | 0 | -3
COC(=O)CSc1nc(C)cc(Oc2ccccc2)n1 | -9 | 2 | 10 | 0 | -3 | -1
CCOC(=O)c1cc2sccc2n1CC(=O)N1CCCC1 | 106* | 10 | 9 | -11 | -2 | -5
